The values that follow come from ChEMBL document CHEMBL1129483, “Antitumor 2-(aminocarbonyl)-1,2-bis(methylsulfonyl)-1-(2-chloroethyl)- hydrazines” (1996).

“And” between values parts separate entries of the source, which are not always exact repeats. Identical values can stand only once.

Holding throughout (assay type): functional
The subject of experiment [1] is Mus musculus. Nature of the experiment: Average percent change in body weight from onset to termination of therapy at dose 75(mg/kg). The method, boiled down:
(§1)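 CD2F1 mice implanted ip with 10^5 L1210 leukemia cells (kept by serial passage in culture and periodic ip passage in donor mice). Drug given ip in 100% DMSO, at most 0.025 mL, once daily for 6 consecutive days starting 24 h after implantation. Groups of 5–10 mice; vehicle-treated tumor-bearing controls. Body weight change is the average percent from onset to termination of therapy, used as a toxicity index.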

The test system of experiment [2] is Mus musculus. Nature of the experiment: Average percent change in body weight from onset to termination of therapy at dose 10(mg/kg). The procedure, abridged: as §1
Experiment [3] deals with Mus musculus. Nature of the experiment: Average percent change in body weight from onset to termination of therapy at dose 100(mg/kg). The method, boiled down: as §1
Experiment [4] deals with Mus musculus. Nature of the experiment: Average percent change in body weight from onset to termination of therapy at dose 15(mg/kg). The method, boiled down: as §1
Experiment [5] relates to Mus musculus. Kind of experiment: Average percent change in body weight from onset to termination of therapy at dose 20(mg/kg). The procedure, abridged: as §1
The subject of experiment [6] is Mus musculus. Kind of experiment: Average percent change in body weight from onset to termination of therapy at dose 25(mg/kg). The method, boiled down:
as §1

Experiment [7] concerns Mus musculus. Nature of the experiment: Average percent change in body weight from onset to termination of therapy at dose 5(mg/kg). The method, boiled down:
as §1

For experiment [8], the system named is Mus musculus. Nature of the experiment: Average percent change in body weight from onset to termination of therapy at dose 50(mg/kg). The procedure, abridged: as §1
Experiment [9] has as its system Mus musculus. Nature of the experiment: Average survival time of treated /control mice*100 was determined at a daily dose of 100 mg/kg. The method, boiled down: (§2)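 L1210 leukemia cells kept by serial passage in culture. 10^5 cells given ip to CD2F1 mice. Drug in 100% DMSO given ip once daily for 6 days starting 24 h after implant. 5–10 mice per group, with vehicle-treated controls. %T/C is average survival time of treated mice over controls ×100. 60-day survivors (cures) are excluded from the calculation.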

Experiment [10] relates to Mus musculus. Kind of experiment: Average survival time of treated /control mice*100 was determined at a daily dose of 10 mg/kg. The procedure, abridged: as §2
Experiment [11] deals with Mus musculus. Nature of the experiment: Average survival time of treated /control mice*100 was determined at a daily dose of 15 mg/kg. The method, boiled down: as §2
Experiment [12] deals with Mus musculus. Nature of the experiment: Average survival time of treated /control mice*100 was determined at a daily dose of 20 mg/kg. The procedure, abridged: as §2
Experiment [13] has as its system Mus musculus. Kind of experiment: Average survival time of treated /control mice*100 was determined at a daily dose of 5 mg/kg. The method, boiled down:
as §2

Experiment [14] concerns Mus musculus. Kind of experiment: Average survival time of treated /control mice*100 was determined at a daily dose of 75 mg/kg. The method, boiled down: as §2
In experiment [15] the test system is Mus musculus. Nature of the experiment: %60 day survivors were determined for the compound as the mouse […] at dose 10 mg/kg. The procedure, abridged:
(§3)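 L1210 leukemia cells kept by serial passage in culture. 10^5 cells given ip to CD2F1 mice. Drug in 100% DMSO, at most 0.025 mL, given ip once daily for 6 consecutive days starting 24 h after implant. 5–10 mice per group, with vehicle-treated tumor-bearing controls. Value is the percentage of mice alive and symptom-free 60 days after tumor implant.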

The subject of experiment [16] is Mus musculus. Kind of experiment: %60 day survivors were determined for the compound as the mouse […] at dose 20 mg/kg. The method, boiled down:
as §3

The subject of experiment [17] is Mus musculus. Nature of the experiment: %60 day survivors were determined for the compound as the mouse […] at dose 25 mg/kg. The procedure, abridged:
as §3

In experiment [18] the test system is Mus musculus. Kind of experiment: %60 day survivors were determined for the compound as the mouse […] at dose 50 mg/kg. The procedure, abridged: as §3
Experiment [19] concerns Mus musculus. Kind of experiment: %60 day survivors were determined for the compound as the mouse […] at dose 75 mg/kg. The method, boiled down: as §3
Experiment [20] has as its system Mus musculus. Nature of the experiment: %60 day survivors were determined for the compound as the mouse […] at dose 15 mg/kg. The procedure, abridged:
as §3

The test system of experiment [21] is Mus musculus. Kind of experiment: Average survival time of treated /control mice*100 was determined at a daily dose of 25 mg/kg. The procedure, abridged: as §2
Experiment [22] has as its system Mus musculus. Kind of experiment: %60 day survivors were determined for the compound as the mouse […] at dose 5 mg/kg. The method, boiled down:
as §3

Experiment [23] relates to Mus musculus. Nature of the experiment: Average percent change in body weight from onset to termination of therapy at dose 150(mg/kg). The procedure, abridged: as §1
Experiment [24] deals with Mus musculus. Kind of experiment: Average survival time of treated /control mice*100 was determined at a daily dose of 150 mg/kg. The procedure, abridged:
as §2

Experiment [25] deals with Mus musculus. Nature of the experiment: Average survival time of treated /control mice*100 was determined at a daily dose of 50 mg/kg. The method, boiled down:
as §2

The test system of experiment [26] is Mus musculus. Kind of experiment: %60 day survivors were determined for the compound as the mouse […] at dose 100 mg/kg. The procedure, abridged:
as §3

Experiment [27] has as its system Mus musculus. Kind of experiment: %60 day survivors were determined for the compound as the mouse […] at dose 150 mg/kg. The method, boiled down: as §3

Take `CCOC(=O)CNC(=O)N(N(CCCl)S(C)(=O)=O)S(C)(=O)=O`: the Change was -1.5% in the experiment on Mus musculus [1]; -1.4% in the experiment with Mus musculus [2]; -4% with Mus musculus [3]; -0.5% in the experiment on Mus musculus [4]; -3.7% in the experiment with Mus musculus [5]; -0.5% in the experiment with Mus musculus [6]. Further, the Change in the experiment with Mus musculus [7] is -1.5%; in the experiment on Mus musculus [8], -2.5%. In addition, the T/C with Mus musculus [9] is 115%; in the experiment on Mus musculus [10] it was 202%; in the experiment on Mus musculus [11] it was 202%; in the experiment on Mus musculus [12] (20 mg/kg), 191% and 138%; in the experiment with Mus musculus [13], 151%; with Mus musculus [14], 119%. Further, the Survivors with Mus musculus [15] is reported as 20%; in the experiment on Mus musculus [16], 20%; with Mus musculus [17], 100%; with Mus musculus [18], 80%; in the experiment on Mus musculus [19], 60%.
As for `CS(=O)(=O)N(CCCl)N(C(=O)NCCCCl)S(C)(=O)=O`, the figures for the Change in the experiment with Mus musculus [2], with Mus musculus [4] and in the experiment with Mus musculus [7] were -5.6%, -8.8% and -2.8%, respectively. The results for the T/C in the experiment with Mus musculus [10], with Mus musculus [11] and in the experiment on Mus musculus [13] were 187%, 192% and 111%, respectively. The Survivors in the experiment on Mus musculus [20] is 20%.
Take `CCOC(=O)C(C)NC(=O)N(N(CCCl)S(C)(=O)=O)S(C)(=O)=O` (centres undefined): the Change is -2.5% in the experiment with Mus musculus [1]; -1.4% with Mus musculus [2]; -2.5% in the experiment with Mus musculus [3]; -0.5% with Mus musculus [4]; -1.5% with Mus musculus [5]; -2.5% with Mus musculus [6]. The values for the Change with Mus musculus [7] and with Mus musculus [8] were -2% and -3.3%, respectively. In addition, the T/C was determined as 178% with Mus musculus [10]; 185% in the experiment on Mus musculus [11]; 227% with Mus musculus [12]; 239% in the experiment with Mus musculus [21]; 170% in the experiment on Mus musculus [13]. The Survivors amounted to 20% in the experiment on Mus musculus [15], 60% with Mus musculus [17], 100% in the experiment with Mus musculus [18] and 80% in the experiment with Mus musculus [19].
For `CNC(=O)N(N(CCCl)S(C)(=O)=O)S(C)(=O)=O` [LAROMUSTINE], the Change with Mus musculus [2] was -5.6%; with Mus musculus [4], -2.1%; in the experiment on Mus musculus [7] it was 9.9%. The compound further came in with a T/C in the experiment on Mus musculus [13] of 234%. The Survivors stood at 100% in the experiment with Mus musculus [15], 100% with Mus musculus [20] and 40% with Mus musculus [22].
Regarding `CCOC(=O)C(Cc1ccccc1)NC(=O)N(N(CCCl)S(C)(=O)=O)S(C)(=O)=O` (centres undefined), the Change with Mus musculus [2] is -0.5%; in the experiment with Mus musculus [3] it was -2%; in the experiment on Mus musculus [4], -1.9%; in the experiment with Mus musculus [23] it was -5%; with Mus musculus [5], -1.9%; with Mus musculus [6], -0.9%. In addition, the Change with Mus musculus [7] is -2.5%; in the experiment on Mus musculus [8], -2%. Moreover, the T/C was determined as 165% with Mus musculus [10]; 169% in the experiment with Mus musculus [24]; 160% in the experiment with Mus musculus [11]; 174% with Mus musculus [12]; 177% with Mus musculus [21]; 225% in the experiment with Mus musculus [25]. Further, the T/C with Mus musculus [13] is recorded as 147%. The Survivors in the experiment with Mus musculus [26] is on record as 100%; in the experiment with Mus musculus [27] it was 20%; in the experiment on Mus musculus [18] it was 60%.
Turning to `C=CCNC(=O)N(N(CCCl)S(C)(=O)=O)S(C)(=O)=O`, the Change with Mus musculus [2] was -2.1%; with Mus musculus [4] it was -2.9%; in the experiment with Mus musculus [7], -1.6%. Moreover, the values for the T/C with Mus musculus [10] and in the experiment on Mus musculus [13] were 394% and 184%, respectively. Also, the Survivors in the experiment with Mus musculus [15] was 40%; with Mus musculus [20] it was 100%; with Mus musculus [22], 20%.
As to `CS(=O)(=O)N(CCCl)N(C(=O)NCCCl)S(C)(=O)=O`, the Change is -4.7% in the experiment on Mus musculus [2], -4% with Mus musculus [4] and -10.4% with Mus musculus [5]. Besides, the T/C is 216% in the experiment with Mus musculus [11] and 239% with Mus musculus [12]. For the same compound, the values for the Survivors in the experiment on Mus musculus [15], with Mus musculus [20] and in the experiment with Mus musculus [16] were 100%, 80% and 80%, respectively.
